Source: ChEMBL document CHEMBL3091291, “Synthesis and pharmacological characterization of benzenesulfonamides as dual species inhibitors of human and murine mPGES-1” (Bioorg Med Chem, 2013)
Calls of active or inactive are those of the source. No cut-off for these calls is given here.

Legend:
[1] = biological target: T1, Prostaglandin E synthase (Homo sapiens) (UniProt O14684); test: Inhibition of mPGES-1 in human HeLa cells using PGH2 as substrate assessed as inhibition of IL-1beta/TNFalpha-stimulated PGE2 production at 5 uM preincubated for 30 mins followed by substrate addition measured after 1 min by LC-MS/MS analysis; format: cell-based
T1 sequence (whole entry): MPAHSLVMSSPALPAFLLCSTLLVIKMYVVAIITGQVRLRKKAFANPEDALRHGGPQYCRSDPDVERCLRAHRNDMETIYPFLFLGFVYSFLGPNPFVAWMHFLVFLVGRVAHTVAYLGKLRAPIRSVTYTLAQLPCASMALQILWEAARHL
How it was run: (§1)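 Microsomal fraction from HeLa, NIH-3T3 or RAW 264.7 cells, obtained by sonication and ultracentrifugation, resuspended in 0.1 M KPi pH 7.4 with 2.5 mM reduced GSH. Protein at 0.15 mg/mL (HeLa, NIH) or 0.3 mg/mL (RAW) incubated with compound 30 min on ice. Reaction started with 20 µM PGH₂, stopped after 1 min with FeCl₂/citric acid. PGE₂ quantified by SPE and LC–MS/MS. IC50 from four-parameter logistic fit of increasing concentrations.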

[2] = Cytotoxicity against IL-1beta/TNFalpha-stimulated human HeLa cells assessed as cell viability at 100 uM after 24 hrs by WST-1 assay; format: cell-based; conditions: IL-1beta/TNFalpha-stimulated HeLa cells, read-out: Activity
How it was run: (§2)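 HeLa cells seeded at 3 × 10³ per well in medium with 10% FCS, grown 24 h at 37 °C, then stimulated with IL-1b (1 ng/mL) + TNFa (5 ng/mL) and treated at the same time with compound (1, 10, 100 µM) or DMSO for 24 h. WST-1 reagent then added for 90–150 min; absorbance read at 450 nm against 620 nm reference.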

[3] = test system: HeLa; test: Cytotoxicity against IL-1beta/TNFalpha-stimulated human HeLa cells assessed as cell viability up to 10 uM after 24 hrs by WST-1 assay; format: cell-based; how it was run: as §2
[4] = biological target: T1, Prostaglandin E synthase (Homo sapiens); test: Inhibition of mPGES-1 in human HeLa cells using PGH2 as substrate assessed as inhibition of IL-1beta/TNFalpha-stimulated PGE2 production at 1 to 10 uM after 24 hrs by LC-MS/MS analysis; format: cell-based
How it was run: (§3)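 HeLa cells (2 × 10⁴ per well) grown 24 h at 37 °C, then given fresh medium with 1 ng/mL IL-1b + 5 ng/mL TNFa (or PBS for unstimulated control) plus compound (1, 10 or 100 µM) or DMSO for 24 h at 37 °C. Supernatant mixed with H₃PO₄, EDTA and deuterated internal standards; PGE₂ measured by SPE and LC–MS/MS.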

[5] = biological target: T1, Prostaglandin E synthase (Homo sapiens); test: Inhibition of mPGES-1 in human HeLa cells using PGH2 as substrate assessed as inhibition of IL-1beta/TNFalpha-stimulated PGE2 production at 100 uM after 24 hrs by LC-MS/MS analysis; format: cell-based; how it was run: as §3
[6] = biological target: T2, Polyunsaturated fatty acid 5-lipoxygenase (Homo sapiens) (UniProt P09917); test: Inhibition of calcium ionophore (A23187)-stimulated human 5-LO assessed as reduction of 5(S)-HETE production by measuring remaining activity at 100 uM preincubated for 15 mins followed by calcium ionophore (A23187) addition measured after 15 mins by LC-MS/MS analysis
T2 sequence (whole entry): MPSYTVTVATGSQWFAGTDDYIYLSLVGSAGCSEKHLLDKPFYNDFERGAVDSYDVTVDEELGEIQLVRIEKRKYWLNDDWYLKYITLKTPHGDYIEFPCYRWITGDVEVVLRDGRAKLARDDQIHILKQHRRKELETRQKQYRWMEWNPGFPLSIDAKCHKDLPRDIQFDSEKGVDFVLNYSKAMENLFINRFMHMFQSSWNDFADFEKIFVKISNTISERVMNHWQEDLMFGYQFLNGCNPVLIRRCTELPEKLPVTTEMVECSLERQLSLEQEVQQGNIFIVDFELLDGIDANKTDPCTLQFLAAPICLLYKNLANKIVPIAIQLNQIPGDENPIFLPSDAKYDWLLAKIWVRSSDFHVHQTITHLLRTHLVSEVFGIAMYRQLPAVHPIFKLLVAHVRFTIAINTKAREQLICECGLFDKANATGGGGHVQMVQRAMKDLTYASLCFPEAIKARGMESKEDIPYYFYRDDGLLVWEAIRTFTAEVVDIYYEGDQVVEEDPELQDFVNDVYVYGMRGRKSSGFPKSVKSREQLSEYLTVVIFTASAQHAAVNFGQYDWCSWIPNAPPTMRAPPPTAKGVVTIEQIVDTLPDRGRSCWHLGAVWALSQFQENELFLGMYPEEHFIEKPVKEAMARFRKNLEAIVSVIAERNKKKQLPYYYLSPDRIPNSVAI
How it was run: (§4)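 Heparinized human whole blood (500 µL) preincubated with compound 15 min at 37 °C, then stimulated with 20 µM calcium ionophore A23187 in autologous plasma for 15 min at 37 °C. Plasma spiked with deuterated LTB₄ and HETE internal standards, extracted into ethyl acetate, analysed by LC–MS/MS. Inhibition scored when a level fell by 33% or more versus control.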

[7] = biological target: T2, Polyunsaturated fatty acid 5-lipoxygenase (Homo sapiens); test: Inhibition of calcium ionophore (A23187)-stimulated human 5-LO assessed as reduction of LTB4 production by measuring remaining activity at 100 uM preincubated for 15 mins followed by calcium ionophore (A23187) addition measured after 15 mins by LC-MS/MS analysis; how it was run: as §4
[8] = biological target: T3, Prostaglandin G/H synthase 2 (Homo sapiens) (UniProt P35354); test: Inhibition of LPS-stimulated COX2 in human whole blood assessed as reduction in PGF2alpha production by measuring remaining activity at 100 uM preincubated for 15 mins followed by LPS addition measured after 24 hrs by LC-MS/MS analysis
T3 sequence (whole entry): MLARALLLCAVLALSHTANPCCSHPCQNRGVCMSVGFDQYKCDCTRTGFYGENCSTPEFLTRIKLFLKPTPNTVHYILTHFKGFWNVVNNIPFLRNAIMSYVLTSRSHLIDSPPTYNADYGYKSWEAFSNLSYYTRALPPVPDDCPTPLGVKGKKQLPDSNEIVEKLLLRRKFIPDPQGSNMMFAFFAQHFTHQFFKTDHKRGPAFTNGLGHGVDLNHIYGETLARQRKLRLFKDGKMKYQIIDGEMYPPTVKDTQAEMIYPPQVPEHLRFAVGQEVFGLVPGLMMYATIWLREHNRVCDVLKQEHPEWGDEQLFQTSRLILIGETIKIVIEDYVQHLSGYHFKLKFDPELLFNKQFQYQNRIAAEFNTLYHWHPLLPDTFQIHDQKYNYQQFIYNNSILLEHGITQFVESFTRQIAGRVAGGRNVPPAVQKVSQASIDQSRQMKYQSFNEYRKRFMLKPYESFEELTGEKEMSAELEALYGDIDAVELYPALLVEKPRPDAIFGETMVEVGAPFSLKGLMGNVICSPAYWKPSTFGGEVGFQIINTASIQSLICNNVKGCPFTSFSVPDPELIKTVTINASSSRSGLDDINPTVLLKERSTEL
How it was run: (§5)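 Heparinized human whole blood (500 µL) mixed with compound in DMSO, with acetylsalicylic acid added to block COX-1, held 15 min at 37 °C, then stimulated with LPS in autologous plasma to induce COX-2/mPGES-1. After 24 h at 37 °C, samples chilled 5 min on ice; plasma collected, prostaglandins extracted and measured by LC–MS/MS. Remaining activity given relative to vehicle control.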

[9] = biological target: T3, Prostaglandin G/H synthase 2 (Homo sapiens); test: Inhibition of LPS-stimulated COX2 in human whole blood assessed as reduction in PGE2 production by measuring remaining activity at 100 uM preincubated for 15 mins followed by LPS addition measured after 24 hrs by LC-MS/MS analysis; how it was run: as §5
[10] = biological target: T4, Prostaglandin E synthase (Mus musculus) (UniProt Q9JM51); test: Inhibition of mPGES-1 in Swiss mouse NIH/3T3 cells using PGH2 as substrate assessed as inhibition of IL-1beta/TNFalpha-stimulated PGE2 production at 5 uM preincubated for 30 mins followed by substrate addition measured after 1 min by LC-MS/MS analysis; format: cell-based; how it was run: as §1
T4 sequence (whole entry): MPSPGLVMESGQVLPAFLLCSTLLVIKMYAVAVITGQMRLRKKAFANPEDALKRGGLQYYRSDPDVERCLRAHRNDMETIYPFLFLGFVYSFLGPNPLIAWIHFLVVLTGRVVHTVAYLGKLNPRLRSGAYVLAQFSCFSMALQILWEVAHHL

[11] = biological target: T5, Prostaglandin E synthase (Homo sapiens, UniProt O14684); test: Inhibition of mPGES-1 in human HeLa cells using PGH2 as substrate assessed as inhibition of IL-1beta/TNFalpha-stimulated PGE2 production preincubated for 30 mins followed by substrate addition measured after 1 min by LC-MS/MS analysis; format: cell-based; how it was run: as §1
T5 sequence (O14684 whole entry): T1 sequence (whole entry)

[12] = biological target: T4, Prostaglandin E synthase (Mus musculus); test: Inhibition of mPGES-1 in mouse RAW264.7 cells using PGH2 as substrate assessed as inhibition of LPS-stimulated PGE2 production at 5 uM preincubated for 30 mins followed by substrate addition measured after 1 min by LC-MS/MS analysis; format: cell-based; how it was run: as §1
[13] = biological target: Prostaglandin G/H synthase 1 (Homo sapiens) (UniProt P23219); test: Inhibition of COX1 in human whole blood assessed as reduction in PGD2 production by measuring remaining activity at 100 uM after 1 hr by LC-MS/MS analysis
[14] = biological target: Prostaglandin G/H synthase 1 (Homo sapiens) (UniProt P23219); test: Inhibition of COX1 in human whole blood assessed as reduction in TXB2 production by measuring remaining activity at 100 uM after 1 hr by LC-MS/MS analysis

Prostaglandin G/H synthase 1 (Homo sapiens), sequence (P23219 whole entry): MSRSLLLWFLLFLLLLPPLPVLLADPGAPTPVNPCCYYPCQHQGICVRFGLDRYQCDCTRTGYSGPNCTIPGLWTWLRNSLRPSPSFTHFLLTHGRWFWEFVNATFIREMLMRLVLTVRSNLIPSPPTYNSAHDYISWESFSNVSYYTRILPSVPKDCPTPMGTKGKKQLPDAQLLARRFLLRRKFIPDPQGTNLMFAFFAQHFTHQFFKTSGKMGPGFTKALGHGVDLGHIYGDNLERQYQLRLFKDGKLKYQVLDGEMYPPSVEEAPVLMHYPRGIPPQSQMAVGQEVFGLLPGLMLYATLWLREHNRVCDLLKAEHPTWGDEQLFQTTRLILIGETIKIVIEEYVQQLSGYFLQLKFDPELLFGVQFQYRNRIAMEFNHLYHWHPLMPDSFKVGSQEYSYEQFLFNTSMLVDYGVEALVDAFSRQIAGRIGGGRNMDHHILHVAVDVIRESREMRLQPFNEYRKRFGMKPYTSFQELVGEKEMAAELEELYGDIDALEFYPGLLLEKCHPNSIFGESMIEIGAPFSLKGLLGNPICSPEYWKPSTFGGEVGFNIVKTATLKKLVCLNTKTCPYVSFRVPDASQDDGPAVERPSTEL

Row | inhibition [1] | Compound | also measured
1 | 17.4% | O=C(O)c1ccc(CN(Cc2ccccc2)Cc2ccccc2)cc1 | 
2 | 51.4% | O=C(O)c1ccc(S(=O)(=O)N(Cc2ccccc2)Cc2ccccc2)cc1 | 
3 | < 0% | CCN(Cc1ccccc1)S(=O)(=O)c1ccc(C(=O)O)cc1 | 
4 | 6.2% | O=S(=O)(c1cccc(Cl)c1)N(Cc1ccccc1)Cc1ccccc1 | 
5 | < 0% | CCCCN(c1ccccc1)S(=O)(=O)c1ccc(C(=O)O)cc1 | 
6 |  | Cc1ccc(-c2cc(C(F)(F)F)nn2-c2ccc(S(N)(=O)=O)cc2)cc1 [CELECOXIB] | viability at 24 h, 100 µM [2]: 50%; Activity [3]: Non-toxic; inhibition [4]: inactive; inhibition [5]: Active
7 | 79.2% | O=C(O)c1ccc(S(=O)(=O)N(Cc2ccc(Oc3ccccc3)cc2)CC2CCCCC2)cc1 | 
8 | < 0% | O=S(=O)(c1ccc(Cl)cc1)N(Cc1ccccc1)Cc1ccccc1 | 
9 | 34.1% | N#Cc1ccc(S(=O)(=O)N(Cc2ccccc2)Cc2ccccc2)cc1 | 
10 | 76% | O=C(O)c1ccc(S(=O)(=O)N(Cc2ccc(-c3ccccc3)cc2)CC2CCCCC2)cc1 | Activity [6]: 75.9%; Activity [7]: 75.7%; Activity [8]: 117%; Activity [9]: 69.7%; inhibition [10]: 51.9%; IC50 [11]: 800 nM; inhibition [12]: 44.4%
11 | < 0% | O=S(=O)(c1ccccc1Cl)N(Cc1ccccc1)Cc1ccccc1 | 
12 | 58.7% | O=C(O)c1ccc(S(=O)(=O)N2CCN(c3ccccc3)CC2)cc1 | 
13 | 73% | O=C(O)c1ccc(S(=O)(=O)N(CCCc2ccccc2)Cc2ccccc2)cc1 | Activity [8]: 129%; Activity [9]: 68%
14 | 6% | COc1ccc(CN(Cc2cccc(C#N)c2)S(=O)(=O)c2ccc(C(=O)O)cc2)cc1 | 
15 | 11.9% | COc1ccc(CN(Cc2ccsc2)S(=O)(=O)c2ccc(C(=O)O)cc2)cc1 | 
16 | 11.9% | O=S(=O)(c1ccc(C(F)(F)F)cc1)N(Cc1ccccc1)Cc1ccccc1 | 
17 | 14.2% | COc1ccc(CN(Cc2ccoc2)S(=O)(=O)c2ccc(C(=O)O)cc2)cc1 | 
18 | 1% | N#Cc1ccc(S(=O)(=O)N(Cc2ccccc2)Cc2ccc(Oc3ccccc3)cc2)cc1 | 
19 | 57% | O=C(O)c1ccc(S(=O)(=O)N(CCc2ccccc2)Cc2ccccc2)cc1 | Activity [8]: 117%; Activity [9]: 83.3%
20 | < 0% | COc1ccc(CN(Cc2ccc(C#N)cc2)S(=O)(=O)c2ccc(C(=O)O)cc2)cc1 | 
21 | 26.4% | O=C(O)c1ccc(S(=O)(=O)N(Cc2ccccc2)c2ccccc2)cc1 | 
22 | < 0% | CCN(c1ccccc1)S(=O)(=O)c1ccc(C(=O)O)cc1 | 
23 | 35.8% | O=C(O)c1cccc(S(=O)(=O)N(Cc2ccccc2)Cc2ccccc2)c1 | 
24 | 2.9% | COc1ccc(CN(Cc2nc(C)cs2)S(=O)(=O)c2ccc(C(=O)O)cc2)cc1 | 
25 | 19.1% | CCCCN(Cc1ccccc1)S(=O)(=O)c1ccc(C(=O)O)cc1 | Activity [6]: 121%; Activity [7]: 124%; Activity [8]: 117%; Activity [9]: 62.8%; Activity [13]: 73.4%; Activity [14]: 97.8%; viability at 24 h, 100 µM [2]: 50%; Activity [3]: Non-toxic; inhibition [4]: inactive; inhibition [5]: Active
26 | 48.4% | O=C(O)c1ccc(S(=O)(=O)N(Cc2ccc(Cl)cc2)CC2CCCCC2)cc1 | 
27 | < 0% | O=S(=O)(c1ccc(F)cc1)N(Cc1ccccc1)Cc1ccccc1 | 
